This test has as its target Protein farnesyltransferase subunit beta/geranylgeranyltransferase type-1 subunit alpha (Mus musculus, UniProt Q61239+Q8K2I1). Nature of the test: Anchorage-independent growth of transformed NIH3T3 cells in soft agar. A digest of the protocol:
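Transformed NIH-3T3 cells grown in soft agar; colonies photographed by video camera and counted; IC50 calculated from colony counts.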

This note sets out measurements from BindingDB's records for doi:10.1016/j.bmcl.2005.10.070 (Pharmacopeia, 2005).

Each structure is given as a SMILES string. Values joined by “and” are separate entries in the source; they are usually repeats but may differ in a detail not shown here. Identical values can stand only once.

The term IC50 denotes the concentration needed to halve the response being measured. High values mean weaker potency, low ones greater potency. `O=C(NCCCn1ccnc1)C1CN(C2c3ccc(Cl)cc3CCc3cc(Br)cnc32)CCN1C(=O)NC1CCCCC1` (stereo unspecified) [4-(3-bromo-8-chloro-6,11-dihydro-5H-benzo[5,6]cyclohepta[1,2-b]pyridin-11-yl)-piperazine-1,2-dicarboxylicacid 1-cyclohexylamide 2-[(3-imidazol-1-yl-propyl)-amide]]: the IC50 is 5 nM and 5.2 nM.
